The source made the active and inactive calls. No cut-off for these calls is given here.
Assays:
[1] = system: MCF7; test: Antiproliferative activity against human MCF7 cells assessed as reduction in cell growth at 10 uM incubated for 24 hrs by MTT assay relative to control; assay type: functional
Procedure, shortened: (§1)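 MTT assay. Cells seeded at 4 × 10^4 per well and incubated overnight. Treated 24 h; DMSO served as negative control and doxorubicin as positive control. MTT dye 0.5 mg/mL added for 2 h at 37 °C, formazan dissolved in DMSO, absorbance read at 570 nm. Single-concentration screen at 10; dose-dependent dilutions gave IC50. WI-38 fibroblasts grown in DMEM with 10% FBS and 1% penicillin/streptomycin. Triplicate means ± S.E.M.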

[2] = molecular target: T1, Ectonucleotide pyrophosphatase/phosphodiesterase family member 1 (Homo sapiens) (UniProt P22413); test: Inhibition of human NPP1 transfected in COS7 cells at 100 uM using pNP-TMP as substrate incubated for 35 mins relative to control; assay type: cell-based
T1 sequence (whole entry): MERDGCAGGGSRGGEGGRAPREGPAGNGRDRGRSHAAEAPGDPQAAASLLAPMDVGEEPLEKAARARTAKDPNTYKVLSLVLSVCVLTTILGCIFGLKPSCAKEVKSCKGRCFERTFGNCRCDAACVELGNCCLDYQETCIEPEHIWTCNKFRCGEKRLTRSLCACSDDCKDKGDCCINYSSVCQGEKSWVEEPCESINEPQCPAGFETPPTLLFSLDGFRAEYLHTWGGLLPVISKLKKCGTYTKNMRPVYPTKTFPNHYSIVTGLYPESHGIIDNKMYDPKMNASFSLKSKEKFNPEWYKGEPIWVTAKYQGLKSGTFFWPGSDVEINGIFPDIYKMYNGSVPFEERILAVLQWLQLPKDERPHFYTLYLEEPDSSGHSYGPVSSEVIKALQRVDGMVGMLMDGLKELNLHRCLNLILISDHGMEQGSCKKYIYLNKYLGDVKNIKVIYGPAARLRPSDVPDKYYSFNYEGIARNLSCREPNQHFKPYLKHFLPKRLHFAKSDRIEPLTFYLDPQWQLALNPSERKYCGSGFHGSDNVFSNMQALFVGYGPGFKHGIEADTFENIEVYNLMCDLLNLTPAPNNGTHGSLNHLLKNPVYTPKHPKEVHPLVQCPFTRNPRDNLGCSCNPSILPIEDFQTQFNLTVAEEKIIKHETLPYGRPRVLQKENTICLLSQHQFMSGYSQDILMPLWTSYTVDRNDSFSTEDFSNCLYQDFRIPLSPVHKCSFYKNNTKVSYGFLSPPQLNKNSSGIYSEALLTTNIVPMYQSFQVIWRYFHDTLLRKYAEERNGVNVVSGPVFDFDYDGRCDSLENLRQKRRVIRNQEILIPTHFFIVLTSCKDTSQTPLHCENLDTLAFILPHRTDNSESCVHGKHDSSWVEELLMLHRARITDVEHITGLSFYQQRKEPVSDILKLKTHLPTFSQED
Procedure, shortened: (§2)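 Human NPP1 or NPP3 expressed in COS-7 cells by plasmid/Lipofectamine transfection, harvested 48-72 h later. Membrane fractions prepared by sonication and 300 g centrifugation, stored with 7.5% glycerol; protein measured by Bradford. Assay buffer: 50 mM Tris-HCl, 5 mM MgCl2, 0.1 mM ZnCl2, pH 9.5. Triplicates ± S.E.M.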

[3] = system: HT-29; test: Antiproliferative activity against human HT-29 cells assessed as reduction in cell growth at 10 uM incubated for 24 hrs by MTT assay relative to control; assay type: functional; procedure, shortened: as §1
[4] = molecular target: T2, Ectonucleotide pyrophosphatase/phosphodiesterase family member 3 (Homo sapiens) (UniProt O14638); test: Inhibition of human NPP3 transfected in COS7 cells at 100 uM using pNP-TMP as substrate incubated for 35 mins relative to control; assay type: cell-based; procedure, shortened: as §2
T2 sequence (whole entry): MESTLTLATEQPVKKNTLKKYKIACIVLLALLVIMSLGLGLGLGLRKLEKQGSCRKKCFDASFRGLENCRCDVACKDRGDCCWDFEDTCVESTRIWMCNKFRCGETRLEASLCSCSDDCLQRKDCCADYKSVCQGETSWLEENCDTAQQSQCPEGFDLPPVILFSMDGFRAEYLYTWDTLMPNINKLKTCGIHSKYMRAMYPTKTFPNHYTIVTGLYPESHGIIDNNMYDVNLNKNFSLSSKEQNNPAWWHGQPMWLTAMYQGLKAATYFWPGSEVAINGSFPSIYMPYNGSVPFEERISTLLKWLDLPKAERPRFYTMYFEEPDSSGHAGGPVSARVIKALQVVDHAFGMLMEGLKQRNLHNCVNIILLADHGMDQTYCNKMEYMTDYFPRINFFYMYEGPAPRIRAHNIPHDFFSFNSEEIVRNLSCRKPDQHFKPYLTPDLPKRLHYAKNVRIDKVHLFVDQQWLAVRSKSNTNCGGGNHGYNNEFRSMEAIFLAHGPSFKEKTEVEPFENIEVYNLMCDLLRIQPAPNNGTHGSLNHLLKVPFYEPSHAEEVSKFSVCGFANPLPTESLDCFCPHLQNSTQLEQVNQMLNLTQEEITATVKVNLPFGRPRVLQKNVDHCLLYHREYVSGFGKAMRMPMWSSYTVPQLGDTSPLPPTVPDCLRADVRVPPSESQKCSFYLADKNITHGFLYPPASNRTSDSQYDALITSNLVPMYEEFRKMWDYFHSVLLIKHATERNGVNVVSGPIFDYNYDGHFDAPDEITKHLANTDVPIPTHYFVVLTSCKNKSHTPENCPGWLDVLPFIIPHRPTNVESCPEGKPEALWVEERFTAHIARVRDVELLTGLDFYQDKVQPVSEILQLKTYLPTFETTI

[5] = molecular target: T3, Ectonucleotide pyrophosphatase/phosphodiesterase family member 3 (Homo sapiens, UniProt O14638); test: Inhibition of human NPP3 transfected in COS7 cells using pNP-TMP as substrate incubated for 35 mins; assay type: cell-based
T3 sequence (O14638 whole entry): T2 sequence (whole entry)

[6] = molecular target: T4, Ectonucleotide pyrophosphatase/phosphodiesterase family member 1 (Homo sapiens, UniProt P22413); test: Inhibition of human NPP1 transfected in COS7 cells using pNP-TMP as substrate incubated for 35 mins; assay type: cell-based
T4 sequence (P22413 whole entry): T1 sequence (whole entry)

[7] = system: WI-38; test: Cytotoxicity against human WI-38 cells assessed as reduction in cell growth incubated for 24 hrs by MTT assay; assay type: cell-based; details: WI-38, 24 h; procedure, shortened: as §1
[8] = system: HT-29; test: Antiproliferative activity against human HT-29 cells assessed as reduction in cell growth incubated for 24 hrs by MTT assay; assay type: functional, cell-based; details: HT-29, 24 h
Procedure, shortened: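 HT-29 colon cancer cells seeded per well and incubated overnight, then exposed for 24 h to serial dilutions of compound (10 mM DMSO stock diluted in medium), with doxorubicin and DMSO controls. MTT (0.5 mg/mL) added for 2 h at 37 °C, formazan dissolved in DMSO, absorbance read at 570 nm. IC50 from triplicate assays, mean ± S.E.M.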

[9] = molecular target: T2, Ectonucleotide pyrophosphatase/phosphodiesterase family member 3 (Homo sapiens); test: Competitive inhibition of human NPP3 transfected in COS7 cells at 0.1 to 1 uM using pNP-TMP as substrate incubated for 35 mins by Lineweaver-Burk plot analysis; assay type: cell-based; details: dose 0.1-1 µM
Procedure, shortened: (§3)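 Kinetics with pNP-TMP at 0.0, 1.25, 2.50, 5.0, 7.5 and 10.0 mM in Tris-HCl 50 mM, MgCl2 5 mM, ZnCl2 0.1 mM, pH 9.5. Incubated at 37 °C and read over 35 min at 5-min intervals. Enzyme from transfected COS-7 membrane fractions.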

[10] = molecular target: T1, Ectonucleotide pyrophosphatase/phosphodiesterase family member 1 (Homo sapiens); test: Non-competitive inhibition of human NPP1 transfected in COS7 cells at 0.5 to 1.5 uM using pNP-TMP as substrate incubated for 35 mins by Lineweaver-Burk plot analysis; assay type: cell-based; details: dose 0.5-1.5 µM; procedure, shortened: as §3
[11] = system: MCF7; test: Antiproliferative activity against human MCF7 cells assessed as reduction in cell growth incubated for 24 hrs by MTT assay; assay type: functional, cell-based; details: MCF7, 24 h; procedure, shortened: as §1
[12] = molecular target: T4, Ectonucleotide pyrophosphatase/phosphodiesterase family member 1; test: Inhibition of NPP1 (unknown origin) transfected in COS7 cells using pNP-TMP as substrate incubated for 35 mins by spectrophotometric method; assay type: cell-based; procedure, shortened: as §2
[13] = system: MCF7; test: Antiproliferative activity against human MCF7 cells assessed as reduction in cell growth at 100 uM incubated for 24 hrs by MTT assay relative to control; assay type: functional
[14] = molecular target: T3, Ectonucleotide pyrophosphatase/phosphodiesterase family member 3; test: Inhibition of NPP3 (unknown origin) transfected in COS7 cells using pNP-TMP as substrate incubated for 35 mins by spectrophotometric method; assay type: cell-based; procedure, shortened: as §2
[15] = Toxicity in BALB/c mouse assessed as glucose level at 20 mg/kg, ip measured at 0 hrs (reference value: 106 to 141 mg/dl); assay type: organism-based; details: in vivo
Procedure, shortened: (§4)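 Male BALB/c mice weighing 30-35 g, five per group. Given i.p. at 10 or 20 mg/kg in (2-hydroxypropyl)-β-cyclodextrin solution. Control group received vehicle alone. Blood glucose (mg/dL) measured at 0, 30, 60, 90 and 120 min after injection.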

[16] = Toxicity in BALB/c mouse assessed as glucose level at 20 mg/kg, ip measured at 120 mins (reference value: 106 to 141 mg/dl); details: in vivo
[17] = Toxicity in BALB/c mouse assessed as glucose level at 20 mg/kg, ip measured at 90 mins (reference value: 106 to 141 mg/dl); details: in vivo
[18] = Toxicity in BALB/c mouse assessed as glucose level at 20 mg/kg, ip measured at 60 mins (reference value: 106 to 141 mg/dl); details: in vivo
[19] = Toxicity in BALB/c mouse assessed as glucose level at 10 mg/kg, ip measured at 60 mins (reference value: 106 to 141 mg/dl); details: in vivo
[20] = Toxicity in BALB/c mouse assessed as glucose level at 10 mg/kg, ip measured at 120 mins (reference value: 106 to 141 mg/dl); details: in vivo
[21] = Toxicity in BALB/c mouse assessed as glucose level at 10 mg/kg, ip measured at 90 mins (reference value: 106 to 141 mg/dl); details: in vivo
[22] = Toxicity in BALB/c mouse assessed as glucose level at 20 mg/kg, ip measured at 30 mins (reference value: 106 to 141 mg/dl); details: in vivo
[23] = Toxicity in BALB/c mouse assessed as glucose level at 10 mg/kg, ip measured at 0 hrs (reference value: 106 to 141 mg/dl); assay type: organism-based; details: in vivo; procedure, shortened: as §4
[24] = Toxicity in BALB/c mouse assessed as glucose level at 10 mg/kg, ip measured at 30 mins (reference value: 106 to 141 mg/dl); details: in vivo

| Structure (SMILES) | inhibition at 10 µM [1] [%] | inhibition at 10 µM [3] [%] | IC50 [5] [nM] | IC50 [6] [nM] | also measured |
| --- | --- | --- | --- | --- | --- |
| O=C(NS(=O)(=O)c1ccc2ccccc2c1)n1ccc2cccnc21 | 1.9 | 16.2 | – | – | inhibition [2]: 48.6%; inhibition [4]: 44.1% |
| O=C(NS(=O)(=O)c1ccc(Cl)cc1)n1ccc2cccnc21 | 33.5 | 54.4 | 880 | 10400 | – |
| O=C(NS(=O)(=O)c1ccccc1)n1ccc2c(Cl)ccnc21 | 3.32 | 47.6 | 26100 | 1080 | – |
| COc1cccc2c1C(=O)c1c(O)c3c(c(O)c1C2=O)C[C@@](O)(C(=O)CO)C[C@@H]3O[C@H]1C[C@H](N)[C@H](O)[C@H](C)O1 [DOXORUBICIN] | 96.8 | 94.3 | – | – | IC50 [7]: 1960 nM; IC50 [8]: 1400 nM |
| CN(C)c1ccnc2c1ccn2C(=O)NS(=O)(=O)c1ccccc1 | 26.9 | 17.6 | 550 | 2770 | inhibition [9]: Active |
| O=C(NS(=O)(=O)c1ccc2ccccc2c1)n1ccc2cc(Br)cnc21 | 28.8 | 60.1 | 25300 | 178000 | – |
| O=C(NS(=O)(=O)c1ccccc1)n1ccc2cc(Br)cnc21 | 16.8 | 14.6 | 2010 | 8300 | – |
| O=C(NS(=O)(=O)c1cccc([N+](=O)[O-])c1)n1ccc2cccnc21 | 70.7 | 18.9 | 1170 | 800 | IC50 [7]: > 20000 nM; inhibition [10]: Active; IC50 [11]: 4700 nM |
| Cc1ccc(S(=O)(=O)NC(=O)n2ccc3c(N(C)C)ccnc32)cc1 | 5.6 | 21.4 | – | – | inhibition [2]: 41.5%; inhibition [4]: 45.7% |
| O=C(NS(=O)(=O)c1cccc([N+](=O)[O-])c1)n1ccc2cc(Br)cnc21 | 43 | 58.5 | 2130 | 1150 | – |
| Cc1ccc(S(=O)(=O)NC(=O)n2ccc3cccnc32)cc1 | 20.3 | 33.4 | 3720 | – | inhibition [2]: 47.9% |
| COc1ccc(-c2nn(-c3cccc(NS(=O)(=O)c4ccc(C)cc4)c3)cc2-c2ccncc2)cc1Cl | – | – | – | – | IC50 [12]: 180 nM; inhibition at 100 µM [13]: 40.3% |
| O=C(NS(=O)(=O)c1ccccc1)n1ccc2cccnc21 | 18.9 | 23.6 | – | 4500 | inhibition [4]: 37.5% |
| Oc1ccc(-c2nn(-c3cccc(NC(=S)Nc4ccccc4)c3)cc2-c2ccncc2)cc1Cl | – | – | – | – | IC50 [14]: 210 nM; inhibition at 100 µM [13]: 35.6% |
| Cc1ccc(S(=O)(=O)NC(=O)n2ccc3cc(Br)cnc32)cc1 | 28 | 82.4 | 590 | 1550 | Activity [15]: 114 mg/dL; Activity [16]: 121 mg/dL; IC50 [7]: 18400 nM; Activity [17]: 128 mg/dL; IC50 [8]: 1580 nM; Activity [18]: 114 mg/dL; Activity [19]: 122 mg/dL; Activity [20]: 121 mg/dL; Activity [21]: 124 mg/dL; Activity [22]: 113 mg/dL; Activity [23]: 108 mg/dL; Activity [24]: 103 mg/dL |
| O=C(NS(=O)(=O)c1ccc2ccccc2c1)n1ccc2c(Cl)ccnc21 | 28.6 | 58.2 | 1310 | 3290 | – |
